# Reference: PubChem BioAssay AID1665 (Sanford-Burnham Center for Chemical Genomics, 2009)
# Screen size: about 190,000 compounds; about 590 (0.31%) were called active. The sample holds actives, similar compounds and a random draw of the others, so the mix is not that of the screen.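 The calls were made as follows: active = nuclear translocation activity above 50% at 5 µM, with a well cell count of 50 or more; inconclusive = wells under 50 cells across six images, flagged as toxic; inactive = the rest.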
# Assay: beta-catenin nuclear localization change in HeLa – imaging, HeLa cells, immunofluorescence, high-content, primary screen (AID 1665);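 as to nuclear translocation activity: per-cell ratio of nuclear to cytoplasmic median beta-catenin stain intensity; plate controls were DMSO negative control for no effect and GSK-3 inhibitor IX positive control for full effect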
# Conditions: at 5 µM; cell count: HeLa beta-catenin nuclear translocation, measured here: cell count, cytotoxicity flag; nuclear translocation activity: stronger effect = higher value
# In short: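 Signal – beta-catenin immunofluorescence imaging with DAPI · Test system – human HeLa cell line · Dosing – 5 µM primary single dose, 0.1% DMSO, 0.02–20 µM confirmation series · Measure – % activation, nuclear-to-cytoplasmic median beta-catenin signal ratio per cell · Incubation – 24 h compound exposure at 37°C, 5% CO2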
SMILES,cell count,nuclear translocation activity
CCCCCCCCCCCCN1C(=O)CSC1c1cccnc1 (stereo unspecified),1170 cells,-0.9% (inactive)
COc1ccc(Cl)cc1C(=O)NNC(=O)c1nc2nc(C)cc(C)n2n1,1330 cells,1.2% (inactive)
CCOC(=O)c1cc(NC(=O)c2cccnc2)cc(C(=O)OCC)c1,1120 cells,0.3% (inactive)
COc1ccc(C(=O)N/N=C2\CCS(=O)(=O)c3ccc(F)cc32)cc1OC,1320 cells,0.5% (inactive)
CC(C)c1c(O)nc(SCCOc2ccc(Cl)cc2)[nH]c1=O,1310 cells,0.9% (inactive)
CCOCCn1c(-c2ccccc2)nc2ccccc21,1340 cells,-0.7% (inactive)
O=C(NCCc1c[nH]c2ccc(Cl)cc12)c1ccc([N+](=O)[O-])cc1,1380 cells,1.3% (inactive)
CCCc1nnc(NC(=O)c2cc(OC)cc(OC)c2)s1,878 cells,-2.3% (inactive)
Nc1ccc(C(=O)OCC(=O)NC2CCS(=O)(=O)C2)cc1[N+](=O)[O-] (stereo unspecified),1260 cells,-3.1% (inactive)
CCOc1ccccc1N1CN(Cc2ccccc2)CNC1=S,1340 cells,-1.3% (inactive)
Cc1ccc(C)c2[nH]c(=O)c(CN(Cc3cccnc3)C(=S)NCc3ccco3)cc12,1320 cells,-1.9% (inactive)
COc1ccc(OCC(=O)NNC(=O)c2cccc(C)c2)cc1,1060 cells,-0.2% (inactive)
Cc1ccc(N2NC(=O)/C(=C/C=C/c3ccco3)C2=O)cc1C,1100 cells,1.3% (inactive)
N/C(=N\OC(=O)CCn1cccc(C(F)(F)F)c1=O)c1ccc(OC(F)(F)F)cc1,1280 cells,-1.4% (inactive)
COc1cc2nc(Cl)nc(NCCO)c2cc1OC,1310 cells,0.1% (inactive)
Cc1cc(=O)[nH]c(N/N=C/c2ccc3c(c2)OCCO3)n1,1320 cells,-0.5% (inactive)
CCOC(=O)N/N=C1\CC(C)S(=O)(=O)c2ccc(Cl)cc21 (stereo unspecified),1360 cells,0.2% (inactive)
COc1ccc(-n2nnnc2-c2nc3ccccc3s2)cc1,953 cells,0.1% (inactive)
Cc1ccc(C2CC(=O)NC(SCC(=O)OCc3ccccc3)=C2C#N)o1 (stereo unspecified),922 cells,47.9% (inactive)
Nc1nonc1-c1nc2ccccc2n1Cc1ccc(F)cc1,778 cells,-0.5% (inactive)
CC12C(=O)N(c3ccccc3)C(=O)C1C(c1ccccc1)N1CCCN12 (stereo unspecified),1080 cells,-5.7% (inactive)
Cc1ccc(/C=N/NC(=S)Nc2cccc(S(=O)(=O)N(C)C)c2)o1,1210 cells,2.8% (inactive)

SMILES,cell count,nuclear translocation activity
COc1ccccc1/C=N\Nc1cc(C)nc(-n2nc(C)cc2C)n1,900 cells,0.7% (inactive)
Nc1nc(SC23CC4CC(CC(C4)C2)C3)ns1,1340 cells,0.7% (inactive)
COC(=O)c1sc(SC)c(S(=O)(=O)C(C)C)c1N/N=C(\C#N)S(=O)(=O)c1ccccn1,1240 cells,-2.6% (inactive)
COC(=O)c1c(C)oc(C)c1S(=O)(=O)Nc1ccc(C(C)C)cc1,1320 cells,-1.4% (inactive)
O=C(Nc1ccc(S(=O)(=O)N2CCOCC2)cc1)c1ccc2ncsc2c1,1420 cells,-1.2% (inactive)
O=C(NN1C(=O)C2CCCCC2C1=O)c1ccco1 (stereo unspecified),1260 cells,0.6% (inactive)
C=CCOC(=O)C1=C(C)NC(SCC(=O)OCC)=C(C#N)C1c1ccc(C)cc1 (stereo unspecified),1350 cells,0.1% (inactive)
Cc1ccc(S(=O)(=O)N2CCCC2CO)cc1 (stereo unspecified),831 cells,-0.4% (inactive)
Cc1cc(=O)oc2cc(OCC3CC(c4ccccc4Cl)=NO3)ccc12 (stereo unspecified),228 cells,168% (active)
COc1ccc(C(=O)CN2C(=O)NC(C)(c3ccc(C)cc3)C2=O)cc1OC (stereo unspecified),931 cells,-3.5% (inactive)
CCCC(=O)Nc1nc2ccc(NC(=O)c3c(F)c(F)c(OC)c(F)c3F)cc2s1,260 cells,57.6% (active)
CN(C)/C=C(/C(=O)c1ccc(Cl)c(Cl)c1)c1nnnn1-c1ccccc1,1260 cells,0% (inactive)
COc1ccc(C(=O)NN(C)c2nc(-c3ccccc3)cc(C)c2S(C)(=O)=O)cc1,1220 cells,-2.1% (inactive)
Cc1cccc(N(C)C(=O)c2cc3c(=O)[nH]c4ccc(C)cc4c3s2)c1,369 cells,61.3% (active)
Cc1ccc(S(=O)(=O)NC(=O)N2CCCC(C)(C)C2)cc1,1150 cells,0.1% (inactive)
CCc1ccccc1NC(=O)CSc1nnc(CCNC(=O)OC(C)(C)C)o1,1310 cells,1% (inactive)
O=c1[nH]nc(SCCS(=O)(=O)c2ccc(F)cc2)n1-c1ccccc1C(F)(F)F,1270 cells,2.8% (inactive)
Cc1ccc(C(=O)N/C(=C\c2ccco2)C(=O)NC2CCS(=O)(=O)C2)cc1 (stereo unspecified),1360 cells,-0.2% (inactive)
CC[C@]1(O)CC2CN(CCc3c([nH]c4ccccc34)[C@@](C(=O)OC)(c3cc4c(cc3OC)N(C=O)[C@H]3[C@@](O)(C(=O)OC)[C@H](OC(C)=O)[C@]5(CC)C=CCN6CC[C@]43[C@@H]65)C2)C1 (stereo partly specified),617 cells,62.5% (active)
COc1ccc(NC(=O)C2CCC(CNc3c(N4CCCCC4)c(=O)c3=O)CC2)c(OC)c1 (stereo unspecified),1350 cells,-0.3% (inactive)
Cc1cc(=O)[nH]c(S)c1C#N,1290 cells,-0.9% (inactive)
Cc1ccc(F)cc1NC(=O)N1CCCN(c2ccc(C(F)(F)F)cn2)CC1,1280 cells,-1% (inactive)

SMILES,cell count,nuclear translocation activity
CCOc1ccccc1NC(=O)CCc1ccc(C)o1,1160 cells,-2% (inactive)
CC(=O)NC1=NN(C(C)=O)C(C)(c2ccc(Cl)s2)S1 (stereo unspecified),101 cells,68.6% (active)
COc1cc(C=O)ccc1Oc1nnnn1-c1ccccc1,1310 cells,-0.4% (inactive)
COc1ccc(CCNC(=O)C(=O)NCC2CCNCC2)cc1OC,1380 cells,-1.5% (inactive)
CCc1nc2sc(C(=O)O)c(N)c2c2c1CCCC2,1230 cells,2.4% (inactive)
Cc1ccc(N=C2NC(=O)/C(=C/C=C/c3ccco3)S2)cc1C,321 cells,58.6% (active)
CCCC(=O)n1nc(-c2ccccc2)nc1N,1050 cells,0% (inactive)
COc1ccc(N2C(=O)c3ccccc3NC2c2ccc(OC)c(CN3CCOCC3)c2)cc1 (stereo unspecified),1290 cells,0.6% (inactive)
Cc1cc(C)cc(OCC(=O)O/N=C(\N)Cc2ccc([N+](=O)[O-])cc2)c1,1030 cells,-2.4% (inactive)
CN(NC(=O)c1ccccc1)c1nc2ccccc2nc1C(F)(F)F,965 cells,6.3% (inactive)
Oc1ccc(N=Cc2c(O)ccc3ccccc23)cc1,1240 cells,-1.5% (inactive)
Cc1onc(NC(=O)c2ccc([N+](=O)[O-])o2)c1Br,1260 cells,5.1% (inactive)
COc1ccc(C2=NOC(C(=O)NCc3ccco3)C2)cc1OC (stereo unspecified),701 cells,166% (active)
COc1ccc(-c2cc(C(=O)NCc3ccco3)no2)cc1OC,1220 cells,-1.7% (inactive)
O=C(Nc1ccc(S(=O)(=O)Nc2nccs2)cc1)c1cccc(S(=O)(=O)N2CCOCC2)c1,1290 cells,0.8% (inactive)
c1csc(-c2nnc(COc3ncnc4sccc34)o2)c1,1250 cells,2.6% (inactive)
O=C(O)C(F)(F)C(NCc1ccccc1)c1ccccc1 (stereo unspecified),1280 cells,0% (inactive)
Cc1cccc(N=C2NC(=O)/C(=C/c3cn(C)c4ccccc34)S2)c1,1040 cells,0.7% (inactive)
CC(=O)NC(=S)Nc1ccc(NC(=S)NC(=O)c2ccc([N+](=O)[O-])cc2)cc1,1350 cells,-0.9% (inactive)
Nc1nnn(CC(=O)N/N=C/c2ccc(O)cc2)n1,1300 cells,-1.2% (inactive)
O=C(NNC(=S)Nc1ccc(F)cc1)[C@H]1C[C@@H]1c1ccccc1,1360 cells,-0.2% (inactive)
COc1ccc(S(=O)(=O)N(CC(=O)N/N=C/c2ccccc2C(=O)O)c2ccccc2OC)cc1,1300 cells,-0.3% (inactive)

SMILES,cell count,nuclear translocation activity
Cc1nc(-c2nnc(SCC(=O)Nc3cc(C(F)(F)F)cc(C(F)(F)F)c3)n2C)cs1,1370 cells,-0.7% (inactive)
CC(C)Sc1nnc([C@H](Cc2ccccc2)NC(=O)OC(C)(C)C)o1,1410 cells,0.4% (inactive)
COCCCn1c(-c2cccs2)nc2nc3ccccc3nc21,1370 cells,-0.5% (inactive)
COC(=O)CNc1nc(Cl)nc(N2CCC(C)CC2)n1,1320 cells,-0.1% (inactive)
COc1ccc2nc(Nc3nc4ccc(NC(C)=O)cc4s3)sc2c1,875 cells,2.8% (inactive)
NS(=O)(=O)c1ccc(NC2=CC(c3ccc(F)cc3)N(c3ccc(S(N)(=O)=O)cc3)C2=O)cc1 (stereo unspecified),1320 cells,0.9% (inactive)
O=C(COC(=O)c1cc(S(=O)(=O)N2CCCCC2)ccc1Cl)NCc1ccco1,1080 cells,-1.5% (inactive)
CN(C)C(=O)c1coc2nc3ccccc3nc12,1300 cells,-0.3% (inactive)
Cc1ccc(C(=O)NNC(=O)c2cccs2)cc1,1120 cells,-0.6% (inactive)
Oc1c(C=Nc2cccc3nsnc23)ccc2ccccc12,317 cells,154% (active)
CCCC(=O)Nc1nc2ccc(NC(=O)c3cccnc3)cc2s1,895 cells,-0.7% (inactive)
Cc1cc(=O)[nH]c2nnnn12,1080 cells,-1.2% (inactive)
Cc1ccc(NC(=O)/C(=C\c2ccccc2)NC(=O)c2ccco2)cc1,1370 cells,0.2% (inactive)
CCN(CC)CCCN=Cc1c(O)n(-c2ccc(C)cc2)c(=O)c2ccccc12,1350 cells,-0.1% (inactive)
CCOc1cccc(-n2nnnc2-c2ccc(OC)cc2)c1,184 cells,63.9% (active)
CCc1cccc(CC)c1NC(=S)Nc1ccc2cn[nH]c2c1,1270 cells,0.8% (inactive)
COc1ccc(C(C(=O)NC(C)(C)C)N(C(=O)Cn2nnc3ccccc32)c2ccc(C(C)=O)cc2)cc1O (stereo unspecified),1370 cells,-1% (inactive)
COc1cc(OC)cc(/C(N)=N/O)c1,1310 cells,0.5% (inactive)
COc1cc(/C=N\Nc2nc(-c3cccs3)c(NC(C)=O)s2)ccc1O,1300 cells,0.1% (inactive)
Cc1cnc(NC(=O)CSc2nnc(-c3ccc(Cl)cc3Cl)n2N)s1,1100 cells,-0.9% (inactive)
COc1c(N2CCN(C(=S)Nc3ccccc3F)C(C)C2)c(F)cc2c(=O)c(C(=O)O)cn(C3CC3)c12 (stereo unspecified),1380 cells,0.4% (inactive)
COc1ccc(Nc2nc(Cl)nc(NCc3ccco3)n2)cc1,1380 cells,3% (inactive)
